Reference: ChEMBL document CHEMBL4400551, “Discovery and lead optimisation of a potent, selective and orally bioavailable RARβ agonist for the potential treatment of nerve injury” (Bioorg Med Chem Lett, 2019)
Calls of active or inactive are those of the source. The calls are words filed in the database; no cut-off is given here.

Key:
[1] = target: T1, Retinoic acid receptor gamma (Mus musculus, UniProt P18911); experiment: Transactivation of GAL4-fused mouse RARgamma-LBD expressed in COS-7 cells after 24 hrs by bright-Glo reagent based assay; format: cell-based
T1 sequence (P18911 whole entry): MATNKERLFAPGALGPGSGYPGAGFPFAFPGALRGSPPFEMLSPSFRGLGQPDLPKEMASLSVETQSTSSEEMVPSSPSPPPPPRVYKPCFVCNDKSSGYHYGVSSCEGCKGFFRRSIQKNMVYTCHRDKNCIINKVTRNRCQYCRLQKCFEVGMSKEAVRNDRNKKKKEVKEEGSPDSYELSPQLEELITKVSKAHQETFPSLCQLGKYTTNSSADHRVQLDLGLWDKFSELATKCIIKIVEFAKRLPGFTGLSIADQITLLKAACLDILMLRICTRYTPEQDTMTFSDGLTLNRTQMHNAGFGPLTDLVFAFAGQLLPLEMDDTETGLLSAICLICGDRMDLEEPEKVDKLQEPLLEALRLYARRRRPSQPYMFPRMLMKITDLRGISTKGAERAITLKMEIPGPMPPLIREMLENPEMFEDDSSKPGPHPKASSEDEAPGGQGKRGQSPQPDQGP
How it was run: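 Transactivation assays with mouse RAR α, β and γ ligand binding domains; values usually from three separate experiments, with error about 20% of the mean.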

Mus musculus = species on record: Mus musculus; experiment: Selectivity ratio of EC50 for GAL4-fused mouse RARalpha LBD expressed in COS-7 cells to EC50 for GAL4-fused mouse RARbeta-LBD expressed in COS-7 cells; format: cell-based
[2] = Fraction absorbed in Sprague-Dawley rat at 1 to 10 mg/kg, po by LC-MS/MS analysis; format: ADME, organism-based; conditions: in vivo, read-out: Fabs
How it was run: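 Rats: oral doses of 1, 3 and 10 mg/kg in 8% ethanol/92% PEG-400; iv reference 0.5 mg/kg in 4% DMSO, 38% PEG-400, 58% (0.9%) NaCl. Fraction absorbed is the mean over the three oral doses relative to the iv dose.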

HepG2 = experiment: Cytotoxicity against human HepG2 cells at 50 uM; format: cell-based; conditions: hepg2, 50 µM
How it was run: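 HepG2 cell toxicity assay; highest concentration tested 50 μM.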

[3] = target: Voltage-gated inwardly rectifying potassium channel KCNH2 (Homo sapiens, UniProt Q12809); experiment: Displacement of [3H]astemizole from human ERG at 10 uM
Chain of Voltage-gated inwardly rectifying potassium channel KCNH2 (Q12809 whole entry): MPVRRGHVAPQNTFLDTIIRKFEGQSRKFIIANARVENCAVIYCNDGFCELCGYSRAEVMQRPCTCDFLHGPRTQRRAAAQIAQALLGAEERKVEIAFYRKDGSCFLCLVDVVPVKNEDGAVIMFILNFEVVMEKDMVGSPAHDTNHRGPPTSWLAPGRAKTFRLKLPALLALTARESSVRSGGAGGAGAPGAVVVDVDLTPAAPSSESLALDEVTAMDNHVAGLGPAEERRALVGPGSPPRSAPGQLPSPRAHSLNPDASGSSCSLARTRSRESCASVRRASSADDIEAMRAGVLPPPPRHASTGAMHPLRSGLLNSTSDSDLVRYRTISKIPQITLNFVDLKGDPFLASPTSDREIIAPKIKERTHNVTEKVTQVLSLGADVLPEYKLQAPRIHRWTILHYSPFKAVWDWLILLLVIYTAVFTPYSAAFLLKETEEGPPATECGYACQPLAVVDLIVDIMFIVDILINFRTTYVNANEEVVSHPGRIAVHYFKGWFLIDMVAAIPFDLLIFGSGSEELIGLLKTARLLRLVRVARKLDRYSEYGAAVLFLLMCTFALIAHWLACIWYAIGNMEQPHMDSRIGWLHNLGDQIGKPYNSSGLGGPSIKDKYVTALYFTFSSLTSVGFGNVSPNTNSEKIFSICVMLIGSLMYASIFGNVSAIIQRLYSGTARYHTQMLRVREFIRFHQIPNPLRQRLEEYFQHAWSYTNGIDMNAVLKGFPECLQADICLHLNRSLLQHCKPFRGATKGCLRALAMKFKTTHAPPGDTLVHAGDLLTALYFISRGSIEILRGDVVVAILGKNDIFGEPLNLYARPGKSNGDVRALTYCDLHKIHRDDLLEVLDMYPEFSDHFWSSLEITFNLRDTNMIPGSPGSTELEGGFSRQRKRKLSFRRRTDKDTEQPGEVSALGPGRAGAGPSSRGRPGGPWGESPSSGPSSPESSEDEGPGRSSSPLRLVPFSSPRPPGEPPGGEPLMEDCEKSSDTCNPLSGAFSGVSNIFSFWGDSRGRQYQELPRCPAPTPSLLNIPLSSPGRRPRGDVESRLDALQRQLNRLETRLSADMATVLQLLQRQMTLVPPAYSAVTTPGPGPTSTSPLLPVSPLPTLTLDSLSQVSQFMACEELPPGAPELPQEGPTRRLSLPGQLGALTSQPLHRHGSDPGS
How it was run: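 HERG channel binding assay at 10 μM.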

[4] = Genotoxicity in Salmonella typhimurium TA98 at 100 uM by Ames test; format: toxicity; conditions: salmonella enterica subsp. enterica serovar typhimurium
How it was run: (§1)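 Ames test in three bacterial strains.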

Rattus norvegicus [5] = experiment: Neuroprotective activity in avulsed rat model assessed as reduction in latency for time taken to sense and remove the tape from the paw of the lesioned forelimbs at 3 mg/kg, po administered every other day for 4 weeks; format: functional, organism-based
How it was run: (§2)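 Rats with avulsion injury given 3 mg/kg orally three times a week, every other day; sensory and locomotor function assessed. Mean of n = 8; two-way repeated-measures ANOVA with Tukey's post-hoc test.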

CHO-MG = experiment: Agonist activity at RARbeta in CHO-MG cells assessed as increase in neurite length after 24 hrs by immunostaining based assay; format: cell-based; conditions: Cricetulus griseus
How it was run: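 Cerebellar neurons cultured on a CHO-MAG cell monolayer; 24 hr exposure to vehicle or agonist at 1×10^-8 – 1×10^-6 M. Neurite outgrowth read by immunostaining and neurite length quantification; means of 3 independent experiments; Student's t-test, vehicle versus highest dose.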

[6] = Drug uptake in Sprague-Dawley rat brain at 1 to 10 mg/kg, po measured after 8 hrs by LC-MS/MS analysis; format: ADME, organism-based; conditions: in vivo
How it was run: (§3)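 Oral dosing to rats; brain tissue and plasma levels compared 8 h after dosing.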

[7] = Drug uptake in Sprague-Dawley rat plasma at 1 to 10 mg/kg, po measured after 8 hrs by LC-MS/MS analysis; format: ADME, organism-based; conditions: in vivo; how it was run: as §3
[8] = Genotoxicity in Salmonella typhimurium TA100 at 100 uM by Ames test; format: toxicity; conditions: salmonella enterica subsp. enterica serovar typhimurium; how it was run: as §1
[9] = Genotoxicity in Salmonella typhimurium TA1535 at 100 uM by Ames test; format: toxicity; conditions: salmonella enterica subsp. enterica serovar typhimurium; how it was run: as §1
Salmonella typhimurium [10] = experiment: Toxicity in Salmonella typhimurium TA100 at 100 uM; format: organism-based; conditions: salmonella enterica subsp. enterica serovar typhimurium
How it was run: (§4)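 Bacterial cytotoxicity testing up to 100 μM.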

Salmonella typhimurium [11] = experiment: Toxicity in Salmonella typhimurium TA1535 at 100 uM; format: organism-based; conditions: salmonella enterica subsp. enterica serovar typhimurium; how it was run: as §4
Salmonella typhimurium [12] = experiment: Toxicity in Salmonella typhimurium TA98 at 100 uM; format: organism-based; conditions: salmonella enterica subsp. enterica serovar typhimurium; how it was run: as §4
CHO-K1 [13] = experiment: Genotoxicity in CHOK1 cells in presence of S9 fraction by micronucleus test; format: toxicity, cell-based, Cricetulus griseus; conditions: chinese hamster
How it was run: (§5)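 In vitro micronucleus test in CHO-K1 cells, run both with and without S9.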

CHO-K1 [14] = experiment: Genotoxicity in CHOK1 cells in absence of S9 fraction by micronucleus test; format: toxicity, cell-based, Cricetulus griseus; conditions: chinese hamster; how it was run: as §5
Rattus norvegicus [15] = experiment: Neuroprotective activity in avulsed rat model assessed as reduction in number of foot slips in a horizontal ladder by injured forelimb at 3 mg/kg, po administered every other day for 4 weeks; format: functional, organism-based; how it was run: as §2

SMILES | EC50 [1] [nM] | Ratio EC50 (Mus musculus) | also measured
CCOc1c(Cl)cc(-c2nnc(-c3ccc(C(=O)O)cc3)o2)cc1Cl | 150 | – | –
Cc1ccc(C)c2sc(-c3nc(-c4ccc(C(=O)O)cc4)no3)cc12 | – | 9 | –
Cc1ccc(C)c2oc(-c3nc(-c4ccc(C(=O)O)cc4F)no3)cc12 | – | 5.5 | –
Cc1ccc(C)c2oc(-c3nc(-c4ccc(C(=O)O)cc4)no3)cc12 | – | 13 | Fa [2]: 80%; Activity (HepG2): Non-Toxic; inhibition (INH) [3]: Not Active; Activity [4]: Non-Toxic; Activity (Rattus norvegicus [5]): Active; Activity (CHO-MG): Dose-dependent effect; Drug uptake [6]: Active; Drug uptake [7]: Active; Activity [8]: Non-Toxic; Activity [9]: Non-Toxic; Activity (Salmonella typhimurium [10]): Non-Toxic; Activity (Salmonella typhimurium [11]): Non-Toxic; Activity (Salmonella typhimurium [12]): Non-Toxic; Activity (CHO-K1 [13]): Non-Toxic; Activity (CHO-K1 [14]): Non-Toxic; Activity (Rattus norvegicus [15]): Active
CC1(C)CCC(C)(C)c2cc(-c3nc(-c4ccc(C(=O)O)cc4)no3)ccc21 | – | 17 | –
CC(C)(C)c1cc(-c2nc(-c3ccc(C(=O)O)cc3)no2)cc(C(C)(C)C)c1 | – | 2.8 | –
Cc1ccc(C)c2oc(-c3nc(-c4ccc(C(=O)O)cc4)no3)nc12 | – | 10 | –
Cc1cc(-c2noc(-c3cc4c(C)ccc(C)c4o3)n2)ccc1C(=O)O | – | 6.4 | –
CCOc1c(Cl)cc(-c2csc(-c3ccc(C(=O)O)cc3)n2)cc1Cl | 160 | – | –
Cc1cc(C(=O)O)ccc1-c1noc(-c2cc3c(C)ccc(C)c3o2)n1 | – | 13 | –
CCOc1c(Cl)cc(-c2noc(-c3ccc(C(=O)O)cc3)n2)cc1Cl | 5.4 | – | –
Cc1ccc(C)c2oc(-c3nc(-c4ccc(C(=O)O)c(F)c4)no3)cc12 | – | 7.3 | –
CCOc1c(Cl)cc(-c2cnc(-c3ccc(C(=O)O)cc3)o2)cc1Cl | 45 | – | –
CCCCOCCOc1nc(-c2ccc(C(=O)O)c(F)c2)sc1C | – | 5.8 | –
O=C(O)c1ccc(-c2noc(-c3cc4c(C(F)(F)F)ccc(F)c4o3)n2)cc1 | – | 7.6 | –
CCOc1c(Cl)cc(C(=O)Nc2ccc(C(=O)O)cc2)cc1Cl | 30000 | – | –
